Bioassay records: PubChem, Broad Institute
Shown are actives, neighbours in structure and some others; about 2.3% of the full set was active somewhere.
PAX8 reporter = PAX8 transcriptional activity inhibition; RMG-I TPO-luciferase reporter, SteadyGlo, 24 h; inhibition, % at 12.6 µM; AID 652154; actives 1.2% (n = 360,000);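 active = mean replicate inhibition at least 60% with every replicate also reaching 60%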;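 also: luciferase light reporting Pax8 driven TPO promoter activity; plate controls were median of neutral control wells for no effect and mitoxantrone controls for full effect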
CFTR F508del cor = correctors of CFTR F508del function in bronchial epithelial cells; activity (quench increase), % at 7.58 µM; actives 0.36% (n = 350,000); CFBE cells, YFP halide quenching; stimulated with forskolin plus potentiator P3; % fluorescence drop versus neutral controls;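 active = mean added fluorescence quench of at least 8% versus neutral control, with both replicates also reaching 8%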;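 also: cells transiently co-express mutant CFTR-F508del with the halide-sensitive YFP; corrector assay measuring rescue of mutant channel to the surface after 24 h compound exposure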
HIV Env fusion = HIV envelope-mediated fusion inhibition. actives 1.1% (n = 360,000). AID 651610. HeLa-JRFL Env/CEM21 cell fusion, luciferase. inhibition, % at 12.3 µM;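 active = mean replicate inhibition score of at least 50 and every replicate individually at or above 50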;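 also: 0% = plate neutral controls and 100% = maraviroc near 300 nM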
EWS-Fli block = blocks EWS/Fli oncoprotein-driven transcription | actives 0.67% (n = 350,000) | inhibition, % at 12.6 µM | A673 NR0B1-luciferase reporter, viability-normalised | AID 651661;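 active = mean inhibition of at least 50% after viability correction, with every replicate also passing that limit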;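 also: firefly luciferase signal divided by Alamar Blue viability fluorescence both relative to DMSO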
FN deposit inh = fibronectin deposition inhibition; AH1F fibroblasts, Alexa488-fibronectin deposition fluorescence, overnight; inhibition, % at 12.6 µM; actives 0.086% (n = 350,000);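 active = mean inhibition across replicates of 30% or more, regardless of how many single replicates reach that level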;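 also: positive control wells lacked labelled fibronectin entirely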
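Schedule: 1 h cell adhesion before compound, then overnight fibronectin incubation; test system: AH1F fibroblast monolayer depositing Alexa488-labelled fibronectin into matrix; quantity: 10000 AH1F cells per well; probe or stimulus: fluorescent fibronectin at 24 nM final; signal: fluorescence, ex 485 nm, em 525 nm; evaluation: percent inhibition as loss of matrix-bound fibronectin fluorescence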
PGC1a acetyl inh = lowers PGC1a acetylation signal in U2OS cells; AlphaScreen anti-acetyl-lysine; with virally co-expressed GCN5 acetyltransferase; inhibition, % at 15.6 µM; actives 0.17% (n = 350,000); AID 651687;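 active = every replicate shows inhibition of at least 40%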;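 also: 0% = neutral control wells and 100% = positive control wells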
* = called active by the depositor; [ ] = dose if it differs, or a comment.

What do the screens show for `COc1ccc(C)cc1NC(=O)C(OC(=O)c1ccc(Cl)c(S(=O)(=O)N(C)c2ccccc2)c1)c1ccccc1` (stereo unspecified)?
PAX8 reporter: 22; CFTR F508del cor: 9.2*; HIV Env fusion: 36; EWS-Fli block: -3; FN deposit inh: -6

How did C[C@@H]1CN([C@H](C)CO)C(=O)c2cc(NC(=O)Nc3ccc4c(c3)OCO4)ccc2O[C@H]1CN(C)C(=O)Nc1ccc(F)cc1 do in these assays?
PAX8 reporter: -11; CFTR F508del cor: -2; HIV Env fusion: -20[16.7 µM]; EWS-Fli block: -3; PGC1a acetyl inh: -1

What do the screens show for `CCN(CC(=O)Nc1c(F)cccc1F)C(=O)c1cc(S(=O)(=O)N2CCOCC2)ccc1N1CCCC1`?
PAX8 reporter: 72*; CFTR F508del cor: -3; HIV Env fusion: -22; EWS-Fli block: 0; FN deposit inh: 0; PGC1a acetyl inh: 8

What do the screens show for `O=C(CCCN1C(=O)/C(=C/c2ccccc2Cl)SC1=S)NNC(=O)c1ccncc1`?
PAX8 reporter: 1; CFTR F508del cor: -1; HIV Env fusion: 17; EWS-Fli block: inconclusive; FN deposit inh: 3

How did COC(=O)c1ccc(NC(=O)c2nc(S(=O)(=O)Cc3cccc(C)c3)ncc2Cl)cc1 do in these assays?
PAX8 reporter: 26; CFTR F508del cor: 3; HIV Env fusion: 41; FN deposit inh: 53*

What do the screens show for `O=C(C[C@H]1C[C@@H]2c3cc(NS(=O)(=O)c4ccc(F)cc4)ccc3O[C@@H]2[C@H](CO)O1)NCc1ccc(Cl)cc1`?
PAX8 reporter: -13; CFTR F508del cor: -2; HIV Env fusion: 86*[16.7 µM]; EWS-Fli block: -5; FN deposit inh: 8; PGC1a acetyl inh: -7

What do the screens show for `O=C(O)C[C@H]1C[C@H]2c3cc(NC(=O)Nc4ccc(F)cc4)ccc3O[C@H]2[C@H](CO)O1`?
CFTR F508del cor: -4; EWS-Fli block: 7; FN deposit inh: -7; PGC1a acetyl inh: 3

What do the screens show for `CC[C@@]12C(=O)N(c3cccc(F)c3)C(=O)N1[C@H](c1ccc(Br)cc1)[C@@H]1C(=O)N(C(C)(C)C)C(=O)[C@@H]12`?
PAX8 reporter: -7; CFTR F508del cor: -3; HIV Env fusion: 98*; EWS-Fli block: -2; FN deposit inh: 0; PGC1a acetyl inh: 4

Results for C[C@@H]1CN([C@H](C)CO)C(=O)c2cc(C#Cc3ccccc3)cnc2O[C@@H]1CN(C)C(=O)CCN1CCCCC1 ?
CFTR F508del cor: 5; HIV Env fusion: 1[16.7 µM]; EWS-Fli block: -12; PGC1a acetyl inh: 0

Results for C[C@H]1CN([C@@H](C)CO)C(=O)c2c(c3ccccc3n2C)-c2ccccc2CO[C@@H]1CN(C)C(=O)[C@@H](Cc1ccccc1)N(C)C ?
PAX8 reporter: -2; CFTR F508del cor: 1; HIV Env fusion: 1[16.7 µM]; EWS-Fli block: -42; FN deposit inh: -4; PGC1a acetyl inh: -1

Results for O=c1c2cc(N3CCOCC3)ccc2[nH]c(=S)n1CCCN1CCCCCC1 ?
HIV Env fusion: -27; FN deposit inh: 5

Results for COc1cc(NC2c3ccccc3C(=O)N2Cc2ccc3c(c2)OCO3)cc(OC)c1OC (stereo unspecified) ?
PAX8 reporter: 11; CFTR F508del cor: -1; HIV Env fusion: 87*; EWS-Fli block: 2; FN deposit inh: 2; PGC1a acetyl inh: -13

How did O=C(C1CCOCC1)N1[C@H](CO)[C@H](c2ccccc2)C12CN(Cc1cncnc1)C2 do in these assays?
CFTR F508del cor: 4; EWS-Fli block: 0; FN deposit inh: -6

What do the screens show for `C[C@@H]1CCCCO[C@H](CN(C)C(=O)Nc2cccc3ccccc23)[C@H](C)CN([C@@H](C)CO)C(=O)c2cc(N(C)C)ccc2O1`?
PAX8 reporter: 71*; CFTR F508del cor: -5; HIV Env fusion: 18[16.7 µM]; EWS-Fli block: 13; PGC1a acetyl inh: -2
